Results on two compounds are retold here after paper PMC3115441 (Chemical biology & drug design, 2011).

Data set [1] relates to rats. The experiment in a line: Acute toxicity, minimal motor impairment in rats. The settings on record: 30 mg/kg. The data set is classed as in vivo.
Data set [2] concerns PCP site of the NMDA receptor complex. In words: [3H]. Type of data set: binding, rat. The method, boiled down: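 Washed rat forebrain homogenate (30 ug/mL protein) in 10 mM HEPES, pH 7.4, with 1 nM (+)-[3H]MK-801, 100 uM glutamate, 30 uM glycine and varied competitor concentrations. Nonspecific binding was set with 30 uM (+)-MK-801. Incubation ran 2 h at room temperature, then vacuum filtration onto GF/B filters, three buffer washes and scintillation counting.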

For data set [3], the target named is Dopamine 1 (D1) (Homo sapiens, UniProt P21728). In words: NIMH-PDSP radioligand binding, D1.
Dopamine 1 (D1), sequence (P21728 whole entry): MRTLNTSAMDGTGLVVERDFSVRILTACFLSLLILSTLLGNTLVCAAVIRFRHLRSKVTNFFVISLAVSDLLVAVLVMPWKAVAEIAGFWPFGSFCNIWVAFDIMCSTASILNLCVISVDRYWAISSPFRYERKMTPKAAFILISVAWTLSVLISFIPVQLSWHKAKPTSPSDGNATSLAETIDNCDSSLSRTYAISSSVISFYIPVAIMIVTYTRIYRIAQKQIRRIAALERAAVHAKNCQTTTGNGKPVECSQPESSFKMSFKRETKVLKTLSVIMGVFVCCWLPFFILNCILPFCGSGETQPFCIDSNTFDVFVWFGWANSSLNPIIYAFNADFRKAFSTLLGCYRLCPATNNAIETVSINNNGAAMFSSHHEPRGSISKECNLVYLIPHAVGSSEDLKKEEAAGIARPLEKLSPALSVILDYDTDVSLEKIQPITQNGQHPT
In data set [4] the target is T1, Sigma2 (Rattus norvegicus, UniProt Q5U3Y7).
T1 sequence (Q5U3Y7 1-176): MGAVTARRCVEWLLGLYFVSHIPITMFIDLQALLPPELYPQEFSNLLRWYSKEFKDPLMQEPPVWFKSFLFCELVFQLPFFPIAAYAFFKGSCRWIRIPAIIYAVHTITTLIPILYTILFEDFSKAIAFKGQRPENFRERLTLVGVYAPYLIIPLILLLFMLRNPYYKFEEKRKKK
In words: NIMH-PDSP radioligand binding, Sigma-2.

In data set [5] the test system is Metrazol-induced clonic seizures. In words: Subcutaneous Metrazol seizure threshold test. Particulars: for scMET (30) N/F, animals active over tested: 30 mg/kg; for scMET (100) N/F, animals active over tested: 100 mg/kg. Type of data set: in vivo, mice.
Data set [6] addresses Serotonin Transporter (SERT) (Homo sapiens, UniProt P31645). In words: NIMH-PDSP radioligand binding, SERT.
In data set [7] the target is Norepinephrine Transporter (NET) (Homo sapiens, UniProt P23975). In words: NIMH-PDSP radioligand binding, NET.
Norepinephrine Transporter (NET), sequence (P23975 whole entry): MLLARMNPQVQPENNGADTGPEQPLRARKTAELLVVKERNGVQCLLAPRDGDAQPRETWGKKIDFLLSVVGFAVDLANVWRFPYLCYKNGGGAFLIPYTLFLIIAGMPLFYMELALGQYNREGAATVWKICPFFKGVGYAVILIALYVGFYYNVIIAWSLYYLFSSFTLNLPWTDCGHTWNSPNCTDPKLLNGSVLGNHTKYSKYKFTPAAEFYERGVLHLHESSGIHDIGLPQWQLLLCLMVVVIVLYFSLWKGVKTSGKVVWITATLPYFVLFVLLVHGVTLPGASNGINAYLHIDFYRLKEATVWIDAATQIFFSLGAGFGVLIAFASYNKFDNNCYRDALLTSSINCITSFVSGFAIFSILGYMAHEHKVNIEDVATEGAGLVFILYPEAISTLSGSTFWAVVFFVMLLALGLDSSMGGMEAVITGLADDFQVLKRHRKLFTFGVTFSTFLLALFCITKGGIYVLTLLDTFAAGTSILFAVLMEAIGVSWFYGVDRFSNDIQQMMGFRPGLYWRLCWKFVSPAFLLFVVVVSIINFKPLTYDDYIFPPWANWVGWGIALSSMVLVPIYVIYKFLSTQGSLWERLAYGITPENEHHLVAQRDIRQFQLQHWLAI
Data set [8] addresses Dopamine 2 (D2) (Homo sapiens, UniProt P14416). The experiment in a line: NIMH-PDSP radioligand binding, D2.
For data set [9], the system named is 6HZ. The experiment in a line: 6HZ test. Type of data set: in vivo. Particulars: 50 mg/kg.
The target of data set [10] is Sigma1 (Rattus norvegicus, UniProt Q9R0C9). In words: NIMH-PDSP radioligand binding, Sigma-1.
Sigma1, sequence (Q9R0C9 whole entry): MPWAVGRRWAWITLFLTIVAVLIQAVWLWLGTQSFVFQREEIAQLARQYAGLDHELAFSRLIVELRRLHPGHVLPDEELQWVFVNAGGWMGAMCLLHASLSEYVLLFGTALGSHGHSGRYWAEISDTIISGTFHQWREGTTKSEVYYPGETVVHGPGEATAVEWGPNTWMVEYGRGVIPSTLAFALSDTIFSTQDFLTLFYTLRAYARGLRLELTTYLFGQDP
Data set [11] addresses κ- opioid receptors (KOR) (Rattus norvegicus, UniProt P34975). In words: NIMH-PDSP radioligand binding, KOR.
For data set [12], the system named is MES-induced seizures. In words: Anticonvulsant protection test in rats. The data set is classed as in vivo. The settings on record: 30 mg/kg. The method, boiled down:
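Rats were dosed orally at 30 mg/kg in 0.04 ml/10 g. Corneal electrodes primed with 0.5% tetracaine HCl electrolyte delivered 60 Hz alternating current, 150 mA, for 0.2 s. Protection meant abolition of the hindlimb tonic extensor component of the seizure.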

Data set [13] has as its target Dopamine Transporter (DAT) (Homo sapiens, UniProt Q01959). The experiment in a line: NIMH-PDSP radioligand binding, DAT.
The subject of data set [14] is MES-induced seizures. In words: Maximal electroshock. Type of data set: in vivo, mice. The settings on record: for MES (30) N/F, animals active over tested: 30 mg/kg i.p.; for MES (100) N/F, animals active over tested: 100 mg/kg i.p.; for MES (300) N/F, animals active over tested: 300 mg/kg i.p. The method, boiled down: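 Mice received test compound i.p. at 30, 100 or 300 mg/kg in 0.01 ml/g and were tested at various intervals after dosing. Corneal electrodes primed with 0.5% tetracaine HCl electrolyte delivered 60 Hz alternating current, 50 mA, for 0.2 s. An animal counted as protected when the hindlimb tonic extensor component was abolished. Results are scored as animals protected over tested.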
Background: Protection in the maximal electroshock model is a classic sign of anticonvulsant action.

Data set [15] deals with μ- opioid receptors (MOR) (Homo sapiens, UniProt P35372). In words: NIMH-PDSP radioligand binding, MOR.
μ- opioid receptors (MOR), sequence (P35372 whole entry): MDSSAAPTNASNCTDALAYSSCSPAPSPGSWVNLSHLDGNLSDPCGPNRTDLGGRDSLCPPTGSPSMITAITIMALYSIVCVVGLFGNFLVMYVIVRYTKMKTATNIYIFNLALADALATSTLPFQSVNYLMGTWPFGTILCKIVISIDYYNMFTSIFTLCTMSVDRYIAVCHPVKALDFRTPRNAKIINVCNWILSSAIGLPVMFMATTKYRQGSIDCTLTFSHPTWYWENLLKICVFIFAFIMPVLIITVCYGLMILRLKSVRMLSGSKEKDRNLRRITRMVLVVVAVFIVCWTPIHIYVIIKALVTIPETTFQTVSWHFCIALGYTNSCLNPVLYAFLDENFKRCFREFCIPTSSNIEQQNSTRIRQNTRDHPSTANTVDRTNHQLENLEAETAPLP
The test system of data set [16] is mice. In words: Acute toxicity, minimal motor impairment. The data set is classed as in vivo. The settings on record: for TOX (30) N/F, animals toxic over tested: 30 mg/kg.
Data set [17] concerns the target Serotonin 2A (5-HT2A) (Homo sapiens, UniProt P28223). In words: NIMH-PDSP radioligand binding, 5-HT2A.
In data set [18] the test system is MES-induced seizures. Particulars: literature statement, no reference given; cited from earlier work.
The subject of data set [19] is PCP site of the NMDA receptor complex. Particulars: ref [39], [40]; cited from earlier work.

Structures are written as SMILES. “Also recorded” adds a separate entry of the source.

Serotonin 2A (5-HT2A), sequence (P28223 whole entry): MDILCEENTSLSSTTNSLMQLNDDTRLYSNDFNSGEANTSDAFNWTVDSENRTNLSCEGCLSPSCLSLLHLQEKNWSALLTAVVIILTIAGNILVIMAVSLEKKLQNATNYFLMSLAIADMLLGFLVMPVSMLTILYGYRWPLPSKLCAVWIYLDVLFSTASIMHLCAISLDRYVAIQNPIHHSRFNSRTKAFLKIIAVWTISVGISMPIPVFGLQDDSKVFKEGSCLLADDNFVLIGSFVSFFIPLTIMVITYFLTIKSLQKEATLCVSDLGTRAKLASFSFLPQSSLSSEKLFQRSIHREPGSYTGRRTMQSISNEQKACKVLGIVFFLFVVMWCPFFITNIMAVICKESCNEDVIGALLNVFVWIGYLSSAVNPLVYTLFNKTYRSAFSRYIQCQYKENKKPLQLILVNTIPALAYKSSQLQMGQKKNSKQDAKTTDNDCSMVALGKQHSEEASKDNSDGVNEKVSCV
Dopamine Transporter (DAT), sequence (Q01959 whole entry): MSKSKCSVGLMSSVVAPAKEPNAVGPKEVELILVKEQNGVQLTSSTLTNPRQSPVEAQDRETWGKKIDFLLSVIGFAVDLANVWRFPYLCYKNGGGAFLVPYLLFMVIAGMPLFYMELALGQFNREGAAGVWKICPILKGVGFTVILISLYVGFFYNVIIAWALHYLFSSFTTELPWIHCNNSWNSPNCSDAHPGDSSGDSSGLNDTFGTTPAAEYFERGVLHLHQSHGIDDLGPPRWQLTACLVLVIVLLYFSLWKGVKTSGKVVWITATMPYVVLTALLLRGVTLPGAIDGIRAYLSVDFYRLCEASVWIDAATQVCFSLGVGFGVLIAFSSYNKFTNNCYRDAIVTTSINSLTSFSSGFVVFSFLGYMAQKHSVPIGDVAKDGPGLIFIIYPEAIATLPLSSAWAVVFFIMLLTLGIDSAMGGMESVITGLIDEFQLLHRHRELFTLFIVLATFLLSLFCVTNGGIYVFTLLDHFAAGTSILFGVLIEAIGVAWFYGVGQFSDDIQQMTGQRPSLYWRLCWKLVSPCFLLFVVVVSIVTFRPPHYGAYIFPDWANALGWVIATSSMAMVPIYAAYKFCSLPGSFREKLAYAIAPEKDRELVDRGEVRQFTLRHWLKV
Serotonin Transporter (SERT), sequence (P31645 whole entry): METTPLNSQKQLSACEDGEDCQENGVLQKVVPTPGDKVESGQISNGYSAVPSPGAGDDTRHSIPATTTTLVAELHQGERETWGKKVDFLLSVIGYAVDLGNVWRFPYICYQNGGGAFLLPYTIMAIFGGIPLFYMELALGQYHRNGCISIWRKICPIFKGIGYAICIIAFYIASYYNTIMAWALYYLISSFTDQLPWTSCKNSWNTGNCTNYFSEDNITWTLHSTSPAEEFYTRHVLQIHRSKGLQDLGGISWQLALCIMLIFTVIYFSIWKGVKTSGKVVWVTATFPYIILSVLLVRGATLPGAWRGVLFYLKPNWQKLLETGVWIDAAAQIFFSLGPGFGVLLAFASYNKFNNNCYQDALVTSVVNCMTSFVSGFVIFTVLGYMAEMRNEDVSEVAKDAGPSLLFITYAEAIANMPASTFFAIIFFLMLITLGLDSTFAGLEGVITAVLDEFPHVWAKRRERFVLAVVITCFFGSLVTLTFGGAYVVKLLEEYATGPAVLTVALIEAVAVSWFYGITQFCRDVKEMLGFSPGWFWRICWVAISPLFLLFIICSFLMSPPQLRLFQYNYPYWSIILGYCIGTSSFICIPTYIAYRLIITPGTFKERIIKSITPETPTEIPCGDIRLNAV
κ- opioid receptors (KOR), sequence (P34975 whole entry): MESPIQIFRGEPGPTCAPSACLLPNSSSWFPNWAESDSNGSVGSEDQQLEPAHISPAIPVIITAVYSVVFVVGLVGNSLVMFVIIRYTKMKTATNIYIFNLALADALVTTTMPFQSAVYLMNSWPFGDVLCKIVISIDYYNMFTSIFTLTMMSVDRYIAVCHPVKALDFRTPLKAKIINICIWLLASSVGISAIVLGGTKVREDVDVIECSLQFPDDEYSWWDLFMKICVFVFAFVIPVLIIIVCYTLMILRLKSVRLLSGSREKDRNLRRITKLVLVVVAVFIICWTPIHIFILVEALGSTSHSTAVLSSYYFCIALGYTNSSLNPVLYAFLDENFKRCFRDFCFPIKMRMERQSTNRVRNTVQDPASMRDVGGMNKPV
Dopamine 2 (D2), sequence (P14416 whole entry): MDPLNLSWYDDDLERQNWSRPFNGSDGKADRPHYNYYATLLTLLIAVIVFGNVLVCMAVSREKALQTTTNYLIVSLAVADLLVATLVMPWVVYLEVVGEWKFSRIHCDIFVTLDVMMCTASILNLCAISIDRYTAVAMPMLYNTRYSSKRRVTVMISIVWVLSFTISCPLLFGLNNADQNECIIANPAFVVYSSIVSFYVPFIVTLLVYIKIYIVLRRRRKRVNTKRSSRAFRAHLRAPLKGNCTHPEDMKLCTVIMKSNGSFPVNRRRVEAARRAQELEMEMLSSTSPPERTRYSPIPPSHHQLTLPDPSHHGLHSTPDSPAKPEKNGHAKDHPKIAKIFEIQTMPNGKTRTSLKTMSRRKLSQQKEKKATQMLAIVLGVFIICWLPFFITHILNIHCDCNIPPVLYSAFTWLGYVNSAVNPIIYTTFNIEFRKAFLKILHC

Turning to `Fc1ccc(C2(NCCN3CCOCC3)CC3CCC2C3)cc1` (centres unmarked) [Compound 5d, 2-(4-Fluorophenyl)-N-(2-morpholinoethyl)bicyclo [2.2.1]heptan-2-amine], in [1], the “toxicity in rats (in words)” value is reported as “did not display any protection or toxicity”. In data set [2], the “affinity for NMDA (in words)” value is given as “did not exhibit significant affinity”. The Ki in [3], in data set [4], in data set [6], in [7], in data set [8] and in data set [10] was > 10 µM each time. The Ki (as a rule, the equilibrium dissociation constant of an inhibitor or competing ligand from its target) in [11] is > 10 µM; in data set [13], 6.48 µM; in [15] it was > 10 µM; in data set [17], > 10 µM. Further, the “scMET (30) N/F, animals active over tested” value in data set [5] (0.5 h) and in data set [5] (4.0 h) was 0/1 0/1 each time. In addition, the “scMET (100) N/F, animals active over tested” value in data set [5] (0.5 h) and in data set [5] (4.0 h) was 0/1 0/1 each time. Moreover, the “6HZ (50), animals active over tested” value in [9] (0.5 h) and in data set [9] (4.0 h) was 1/4 1/4 in each case. Further, the “protection in rats (in words)” value in [12] is “did not display any protection”. Besides, the “MES (30) N/F, animals active over tested” value in data set [14] (0.5 h) and in data set [14] (4.0 h) was 0/1 0/1 throughout. For the same compound, the “MES (100) N/F, animals active over tested” value in data set [14] (0.5 h) is recorded as 2/3; in data set [14] (4.0 h), 0/3. Further, the “MES (300) N/F, animals active over tested” value in data set [14] (0.5 h) is 1/1; in data set [14] (4.0 h), 0/0. Besides, in data set [14] (mouse, in vivo), the “MES neuroprotective activity (in words)” value is reported as “displayed MES neuroprotective activity”. In addition, the TOX comments result in data set [16] (65 mg/kg, 0.25 h) is “Clonic seizures”; in data set [16] (100 mg/kg, 0.5 h), “Clonic seizures”; in data set [16] (300 mg/kg, 0.5 h), “Loss of righting reflex; also recorded: Death”. Also, the “TOX (30) N/F, animals toxic over tested” value is 0/4 in data set [16] (rotorod, 0.5 h) and 0/2 in data set [16] (rotorod, 4.0 h). The “TOX (65) N/F, animals toxic over tested” value in data set [16] (rotorod, 65 mg/kg, 0.5 h) is on record as 0/4 0/4; in [16] (rotorod, 65 mg/kg, 4.0 h), 0/4 0/4. In addition, the “TOX (100) N/F, animals toxic over tested” value in data set [16] (rotorod, 100 mg/kg, 0.5 h) is recorded as 1/8; in data set [16] (rotorod, 100 mg/kg, 4.0 h), 0/4. The “TOX (300) N/F, animals toxic over tested” value in data set [16] (rotorod, 300 mg/kg, 0.5 h) is reported as 4/4 /.

Consider `COc1ccc2c(c1)[C@]13CCCC[C@@H]1[C@H](C2)N(C)CC3` [DXM, dextromethorphan], for which the “neuroprotective activity in the MES test (in words)” value in data set [18] was “neuroprotective activity in the MES test”. Also, the “activity / affinity at NMDA (in words)” value in data set [19] is “low activity at NMDA”.
